In ChEMBL document CHEMBL5303300, “EUbOPEN Chemogenomics Library - Multiplex” (2023):
Values joined by “and” are separate entries in the source; they are usually repeats but may differ in a detail not shown here. Equal values may be shown once.

Tested on: Fibroblast
Assay: Multiplex assay against human fibroblast
Assay type: toxicity, cell-based
Conditions: number of replicates 2
Procedure, shortened: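 Compound was added to live cells that had been stained at seeding with Hoechst33342, BioTracker Green Microtubule Cytoskeleton Dye, MitoTracker Red and Annexin V Alexa Fluor 680, and imaging followed on a CQ1 microscope at 37°C and 5% CO2. CellPathfinder machine-learning gating divided cells into Hoechst high-intensity objects or normal cells, normal cells into healthy, pyknosed or fragmented nuclei, and pyknosed cells into mitotic or apoptotic. Tubulin, mitochondrial-mass and membrane-permeability phenotypes are per cents of healthy-nucleus cells.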

[1] = 12 h, 1 µM, compound concentration 1 uM
[2] = 12 h, 10 µM, compound concentration 10 uM
[3] = 24 h, 1 µM, compound concentration 1 uM
[4] = 24 h, 10 µM, compound concentration 10 uM
[5] = 48 h, 1 µM, compound concentration 1 uM
[6] = 48 h, 10 µM, compound concentration 10 uM

Structure (SMILES): CN1CCCN(C(=O)c2cccc(-c3ccc(/C=C4/C(=O)Nc5ccc(Cl)cc54)o3)c2)CC1
- Population Apoptotic (%) [1]: 43% and 41%
- Population Fragmented Nuclei (%) [1]: 4% and 3%
- Population Healthy Nuclei (%) [1]: 79% and 72%
- Population Hoechst High Intensity Objects (%) [1]: 0%
- Population Membrane Permeable-Phenotype (%) [1]: 4% and 1%
- Population Mitochondria Different-Phenotype (%) [1]: 2%
- Population Mitotic Cells (%) [1]: 56% and 58%
- Population Normal (%) [1]: 100%
- Population Pyknosed Nuclei (%) [1]: 16% and 24%
- Population Tubulin-Different-Phenotype (%) [1]: 20%
- Total Cell Count [1]: 283 and 162
- Population Apoptotic (%) [2]: 39% and 56%
- Population Fragmented Nuclei (%) [2]: 3% and 1%
- Population Healthy Nuclei (%) [2]: 8% and 3%
- Population Hoechst High Intensity Objects (%) [2]: 0%
- Population Mitochondria Different-Phenotype (%) [2]: 7% and 0%
- Population Mitotic Cells (%) [2]: 60% and 44%
- Population Normal (%) [2]: 99% and 100%
- Population Pyknosed Nuclei (%) [2]: 88% and 95%
- Population Tubulin-Different-Phenotype (%) [2]: 61% and 100%
- Total Cell Count [2]: 156 and 131
- Population Apoptotic (%) [3]: 48% and 54%
- Population Fragmented Nuclei (%) [3]: 4%
- Population Healthy Nuclei (%) [3]: 83% and 75%
- Population Hoechst High Intensity Objects (%) [3]: 0%
- Population Membrane Permeable-Phenotype (%) [3]: 5% and 3%
- Population Mitochondria Different-Phenotype (%) [3]: 3% and 8%
- Population Mitotic Cells (%) [3]: 51% and 45%
- Population Normal (%) [3]: 100%
- Population Pyknosed Nuclei (%) [3]: 12% and 20%
- Population Tubulin-Different-Phenotype (%) [3]: 25%
- Total Cell Count [3]: 271 and 164
- Population Apoptotic (%) [4]: 75% and 57%
- Population Fragmented Nuclei (%) [4]: 4% and 7%
- Population Healthy Nuclei (%) [4]: 17% and 13%
- Population Hoechst High Intensity Objects (%) [4]: 0%
- Population Membrane Permeable-Phenotype (%) [4]: 65% and 52%
- Population Mitochondria Different-Phenotype (%) [4]: 4% and 0%
- Population Mitotic Cells (%) [4]: 24% and 42%
- Population Normal (%) [4]: 100%
- Population Pyknosed Nuclei (%) [4]: 78%
- Population Tubulin-Different-Phenotype (%) [4]: 34% and 30%
- Total Cell Count [4]: 135 and 165
- Population Apoptotic (%) [5]: 62% and 80%
- Population Fragmented Nuclei (%) [5]: 8% and 7%
- Population Healthy Nuclei (%) [5]: 81% and 78%
- Population Hoechst High Intensity Objects (%) [5]: 0%
- Population Membrane Permeable-Phenotype (%) [5]: 4% and 8%
- Population Mitochondria Different-Phenotype (%) [5]: 1%
- Population Mitotic Cells (%) [5]: 37% and 19%
- Population Normal (%) [5]: 100% and 99%
- Population Pyknosed Nuclei (%) [5]: 10% and 13%
- Population Tubulin-Different-Phenotype (%) [5]: 20% and 17%
- Total Cell Count [5]: 269 and 155
- Population Apoptotic (%) [6]: 88% and 71%
- Population Fragmented Nuclei (%) [6]: 20% and 37%
- Population Healthy Nuclei (%) [6]: 26% and 18%
- Population Hoechst High Intensity Objects (%) [6]: 0%
- Population Membrane Permeable-Phenotype (%) [6]: 50% and 30%
- Population Mitochondria Different-Phenotype (%) [6]: 0%
- Population Mitotic Cells (%) [6]: 11% and 28%
- Population Normal (%) [6]: 100%
- Population Pyknosed Nuclei (%) [6]: 52% and 43%
- Population Tubulin-Different-Phenotype (%) [6]: 46% and 27%
- Total Cell Count [6]: 120 and 174

Structure (SMILES): OC(c1ccc(-c2ccc(CN3CCN(Cc4ccncc4)CC3)cc2)c(F)c1)(C(F)(F)F)C(F)(F)F
- Population Apoptotic (%) [1]: 54% and 23%
- Population Fragmented Nuclei (%) [1]: 5% and 6%
- Population Healthy Nuclei (%) [1]: 43% and 70%
- Population Hoechst High Intensity Objects (%) [1]: 0%
- Population Membrane Permeable-Phenotype (%) [1]: 8% and 3%
- Population Mitochondria Different-Phenotype (%) [1]: 0% and 1%
- Population Mitotic Cells (%) [1]: 45% and 76%
- Population Normal (%) [1]: 100%
- Population Pyknosed Nuclei (%) [1]: 50% and 23%
- Population Tubulin-Different-Phenotype (%) [1]: 6% and 8%
- Total Cell Count [1]: 108 and 164
- Population Apoptotic (%) [2]: 31% and 45%
- Population Fragmented Nuclei (%) [2]: 10% and 16%
- Population Healthy Nuclei (%) [2]: 70% and 63%
- Population Hoechst High Intensity Objects (%) [2]: 0%
- Population Membrane Permeable-Phenotype (%) [2]: 6% and 8%
- Population Mitochondria Different-Phenotype (%) [2]: 0% and 3%
- Population Mitotic Cells (%) [2]: 68% and 55%
- Population Normal (%) [2]: 100% and 99%
- Population Pyknosed Nuclei (%) [2]: 18% and 19%
- Population Tubulin-Different-Phenotype (%) [2]: 24% and 25%
- Total Cell Count [2]: 156 and 204
- Population Apoptotic (%) [3]: 61% and 55%
- Population Fragmented Nuclei (%) [3]: 6% and 10%
- Population Healthy Nuclei (%) [3]: 45% and 65%
- Population Hoechst High Intensity Objects (%) [3]: 0%
- Population Membrane Permeable-Phenotype (%) [3]: 12% and 7%
- Population Mitochondria Different-Phenotype (%) [3]: 2% and 3%
- Population Mitotic Cells (%) [3]: 38% and 44%
- Population Normal (%) [3]: 100%
- Population Pyknosed Nuclei (%) [3]: 47% and 23%
- Population Tubulin-Different-Phenotype (%) [3]: 16% and 15%
- Total Cell Count [3]: 109 and 151
- Population Apoptotic (%) [4]: 44% and 45%
- Population Fragmented Nuclei (%) [4]: 7% and 13%
- Population Healthy Nuclei (%) [4]: 74% and 61%
- Population Hoechst High Intensity Objects (%) [4]: 0%
- Population Membrane Permeable-Phenotype (%) [4]: 3% and 7%
- Population Mitochondria Different-Phenotype (%) [4]: 1% and 3%
- Population Mitotic Cells (%) [4]: 56% and 54%
- Population Normal (%) [4]: 99% and 100%
- Population Pyknosed Nuclei (%) [4]: 17% and 24%
- Population Tubulin-Different-Phenotype (%) [4]: 16% and 23%
- Total Cell Count [4]: 144 and 197
- Population Apoptotic (%) [5]: 74% and 80%
- Population Fragmented Nuclei (%) [5]: 16% and 17%
- Population Healthy Nuclei (%) [5]: 53% and 61%
- Population Hoechst High Intensity Objects (%) [5]: 0%
- Population Membrane Permeable-Phenotype (%) [5]: 11% and 5%
- Population Mitochondria Different-Phenotype (%) [5]: 0%
- Population Mitotic Cells (%) [5]: 25% and 19%
- Population Normal (%) [5]: 100%
- Population Pyknosed Nuclei (%) [5]: 29% and 21%
- Population Tubulin-Different-Phenotype (%) [5]: 11% and 12%
- Total Cell Count [5]: 118 and 167
- Population Apoptotic (%) [6]: 73% and 77%
- Population Fragmented Nuclei (%) [6]: 14% and 16%
- Population Healthy Nuclei (%) [6]: 73% and 71%
- Population Hoechst High Intensity Objects (%) [6]: 0%
- Population Membrane Permeable-Phenotype (%) [6]: 6% and 4%
- Population Mitochondria Different-Phenotype (%) [6]: 0% and 2%
- Population Mitotic Cells (%) [6]: 26% and 22%
- Population Normal (%) [6]: 100%
- Population Pyknosed Nuclei (%) [6]: 11% and 12%
- Population Tubulin-Different-Phenotype (%) [6]: 16% and 12%
- Total Cell Count [6]: 162 and 183
